# Experimental data as given in ChEMBL document CHEMBL1142936, “Library synthesis and screening: 2,4-diphenylthiazoles and 2,4-diphenyloxazoles as potential novel prion disease therapeutics” (2007).
# Experiments:
# [1] = biological target: Major prion protein (Mus musculus) (UniProt P04925); experiment: Binding affinity at mouse PrPC at 40 uM by SPR assay
# [2] = biological target: Major prion protein (Homo sapiens) (UniProt P04156); experiment: Binding affinity at human PrPC at 40 uM by SPR assay
# [3] = Inhibition of PrPSc formation in mouse SMB cells at 2.5 uM after 5 days […] relative to control; type: functional; settings: 120 h
# Method in brief: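 Scrapie-infected SMB mouse cells seeded at 3 × 10⁴ per well, attached 24 h, then exposed 5 days to compound. DMSO stocks were 400× final, diluted 20-fold into Hank's salt solution, then 20-fold into medium. Lysates were dot-blotted at about 30-40 µg protein, guanidine thiocyanate treated, and probed with anti-PrP 6H4 with ECL detection. PrP^Sc was expressed relative to untreated control, as the mean of triplicates with standard deviation.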
# Major prion protein (Mus musculus), sequence (P04925 whole entry): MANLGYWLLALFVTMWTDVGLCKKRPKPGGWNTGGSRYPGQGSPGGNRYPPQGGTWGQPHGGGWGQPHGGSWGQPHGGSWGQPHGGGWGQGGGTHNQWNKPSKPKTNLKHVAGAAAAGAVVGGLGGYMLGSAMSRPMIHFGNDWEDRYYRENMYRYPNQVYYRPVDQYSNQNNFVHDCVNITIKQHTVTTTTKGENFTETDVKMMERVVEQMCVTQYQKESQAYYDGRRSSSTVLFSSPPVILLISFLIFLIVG
SMILES,RUmax [1] [%],RUmax [2] [%],inhibition at 2.5 µM [3] [%]
O=C(Nc1oc(-c2ccccc2)nc1-c1ccccc1)C1CC1,0,0,
O=C(Nc1oc(-c2ccccc2)nc1-c1ccccc1)c1ccc2ccccc2n1,0,0,
O=C(Nc1oc(-c2ccccc2)nc1-c1ccccc1)c1ccno1,21.7,18.3,
CC(C)(C)OC(=O)Nc1oc(-c2ccccc2)nc1-c1ccccc1,10.6,11.3,
O=C(Nc1oc(-c2ccccc2)nc1-c1ccccc1)c1ccc([N+](=O)[O-])o1,0,0,
O=C(Nc1sc(-c2ccccc2)nc1-c1ccccc1)c1ccco1,8.4,6.5,
O=C(Nc1oc(-c2ccccc2)nc1-c1ccccc1)c1ccc(C(F)(F)F)cc1,0,0,
O=C(Nc1sc(-c2ccccc2)nc1-c1ccccc1)c1cc2ccccc2s1,0,21.1,
CCCC(CCC)C(=O)Nc1sc(-c2ccccc2)nc1-c1ccccc1,0,0,
O=C(Nc1oc(-c2ccccc2)nc1-c1ccccc1)c1cc2ccccc2s1,59.6,48,
O=C(Nc1sc(-c2ccccc2)nc1-c1ccccc1)c1ccc(C(F)(F)F)cc1,0,0,
O=C(Nc1sc(-c2ccccc2)nc1-c1ccccc1)c1ccccc1,0,0,
O=C(Nc1sc(-c2ccccc2)nc1-c1ccccc1)c1cccc(C(F)(F)F)c1,0,65,
O=C(Nc1oc(-c2ccccc2)nc1-c1ccccc1)c1ccncc1,0,0,
O=C(Nc1sc(-c2ccccc2)nc1-c1ccccc1)c1cccnc1,0,0,
O=C(Nc1sc(-c2ccccc2)nc1-c1ccccc1)c1ccc([N+](=O)[O-])o1,0,0,
O=C(Nc1oc(-c2ccccc2)nc1-c1ccccc1)c1cc2ccccc2o1,58,48.9,
O=C(Nc1sc(-c2ccccc2)nc1-c1ccccc1)C1CC1,0,0,
O=C(Nc1sc(-c2ccccc2)nc1-c1ccccc1)c1nc2ccccc2s1,0,40.1,
O=C(Nc1sc(-c2ccccc2)nc1-c1ccccc1)C(F)(F)F,18.7,9.5,13.7
O=C(Nc1oc(-c2ccccc2)nc1-c1ccccc1)c1cccnc1,40,37.3,
O=C(Nc1oc(-c2ccccc2)nc1-c1ccccc1)C(F)(F)F,22,13.7,35.1
O=C(Nc1sc(-c2ccccc2)nc1-c1ccccc1)c1ccccc1C(F)(F)F,0,0,
O=C(Nc1oc(-c2ccccc2)nc1-c1ccccc1)c1ccco1,0,3.8,
COc1ccc(C(=O)Nc2oc(-c3ccccc3)nc2-c2ccccc2)cc1,0,0,
O=C(Nc1oc(-c2ccccc2)nc1-c1ccccc1)c1ccc(F)cc1,0,0,
O=C(Nc1sc(-c2ccccc2)nc1-c1ccccc1)c1ccno1,0,0,
O=C(Nc1oc(-c2ccccc2)nc1-c1ccccc1)c1cccs1,37.4,27.5,
Cc1ccc(C(=O)Nc2sc(-c3ccccc3)nc2-c2ccccc2)s1,0,19.8,
O=C(Nc1sc(-c2ccccc2)nc1-c1ccccc1)c1ccncc1,8.5,5,
